Measurements taken from ChEMBL document CHEMBL1152560, “Substituted 2-arylbenzothiazoles as kinase inhibitors: hit-to-lead optimization” (Bioorg Med Chem, 2009).

Tests used:
[1] = target: Serine/threonine-protein kinase PAK 4 (Homo sapiens) (UniProt O96013); assay: Residual activity of PAK4 at 1 uM by microplate scintillation counting
[2] = target: T1, Activin receptor type-1B (Homo sapiens) (UniProt P36896); assay: Residual activity of ACVR1B at 1 uM by microplate scintillation counting
T1 sequence (whole entry): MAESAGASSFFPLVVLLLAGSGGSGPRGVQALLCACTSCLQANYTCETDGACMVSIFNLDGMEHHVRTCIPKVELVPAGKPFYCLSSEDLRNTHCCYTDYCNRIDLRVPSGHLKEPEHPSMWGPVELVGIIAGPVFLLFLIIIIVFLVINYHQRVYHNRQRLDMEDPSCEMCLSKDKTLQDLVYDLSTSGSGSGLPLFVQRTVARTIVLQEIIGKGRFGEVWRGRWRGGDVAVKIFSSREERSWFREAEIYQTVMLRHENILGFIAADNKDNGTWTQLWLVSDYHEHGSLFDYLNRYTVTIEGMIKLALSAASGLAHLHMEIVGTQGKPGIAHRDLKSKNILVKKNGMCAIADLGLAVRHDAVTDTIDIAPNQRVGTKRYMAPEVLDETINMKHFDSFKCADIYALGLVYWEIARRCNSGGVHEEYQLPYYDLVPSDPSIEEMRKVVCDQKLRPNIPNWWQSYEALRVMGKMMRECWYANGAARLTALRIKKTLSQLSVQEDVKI

[3] = target: Death-associated protein kinase 1 (Homo sapiens) (UniProt P53355); assay: Residual activity of DAPK1 at 1 uM by microplate scintillation counting
Death-associated protein kinase 1 (Homo sapiens), sequence (P53355 whole entry, looked up): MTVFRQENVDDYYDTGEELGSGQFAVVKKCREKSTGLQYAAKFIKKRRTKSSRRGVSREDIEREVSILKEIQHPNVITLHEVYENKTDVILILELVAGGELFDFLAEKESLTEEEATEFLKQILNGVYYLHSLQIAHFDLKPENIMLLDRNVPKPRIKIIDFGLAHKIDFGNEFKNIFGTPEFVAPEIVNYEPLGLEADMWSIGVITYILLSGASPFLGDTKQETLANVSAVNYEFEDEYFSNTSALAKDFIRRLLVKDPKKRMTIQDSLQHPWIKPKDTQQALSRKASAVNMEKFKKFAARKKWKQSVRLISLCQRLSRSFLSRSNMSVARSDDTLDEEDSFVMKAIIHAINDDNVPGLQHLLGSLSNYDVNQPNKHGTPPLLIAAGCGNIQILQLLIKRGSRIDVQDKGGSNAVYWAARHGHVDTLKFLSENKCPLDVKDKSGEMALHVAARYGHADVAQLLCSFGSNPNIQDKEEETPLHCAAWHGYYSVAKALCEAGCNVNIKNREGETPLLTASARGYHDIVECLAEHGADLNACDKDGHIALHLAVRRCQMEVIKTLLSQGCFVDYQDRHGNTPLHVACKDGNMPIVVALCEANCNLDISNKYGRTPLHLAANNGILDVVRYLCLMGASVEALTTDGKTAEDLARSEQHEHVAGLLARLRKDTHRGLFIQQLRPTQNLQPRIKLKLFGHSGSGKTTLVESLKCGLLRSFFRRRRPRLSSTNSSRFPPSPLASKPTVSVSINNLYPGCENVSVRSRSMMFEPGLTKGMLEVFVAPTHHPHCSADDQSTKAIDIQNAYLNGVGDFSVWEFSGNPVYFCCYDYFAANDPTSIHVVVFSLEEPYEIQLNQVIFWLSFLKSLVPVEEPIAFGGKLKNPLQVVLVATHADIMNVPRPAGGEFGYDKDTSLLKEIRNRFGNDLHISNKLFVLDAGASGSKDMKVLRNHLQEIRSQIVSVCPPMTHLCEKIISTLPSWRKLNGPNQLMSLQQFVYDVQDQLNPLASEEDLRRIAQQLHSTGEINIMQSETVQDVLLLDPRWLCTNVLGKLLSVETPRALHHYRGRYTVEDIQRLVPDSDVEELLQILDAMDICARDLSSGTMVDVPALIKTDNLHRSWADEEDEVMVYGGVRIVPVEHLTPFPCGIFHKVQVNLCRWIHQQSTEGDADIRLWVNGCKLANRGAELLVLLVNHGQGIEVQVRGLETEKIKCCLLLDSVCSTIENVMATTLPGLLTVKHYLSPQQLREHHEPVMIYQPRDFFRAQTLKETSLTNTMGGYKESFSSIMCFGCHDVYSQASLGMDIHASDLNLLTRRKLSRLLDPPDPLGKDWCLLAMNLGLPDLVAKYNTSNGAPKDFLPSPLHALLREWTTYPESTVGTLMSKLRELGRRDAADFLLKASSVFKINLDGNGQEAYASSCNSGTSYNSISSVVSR

[4] = target: T2, Serine/threonine-protein kinase D3 (Homo sapiens) (UniProt O94806); assay: Residual activity of PKCnu at 10 uM by microplate scintillation counting
T2 sequence (whole entry): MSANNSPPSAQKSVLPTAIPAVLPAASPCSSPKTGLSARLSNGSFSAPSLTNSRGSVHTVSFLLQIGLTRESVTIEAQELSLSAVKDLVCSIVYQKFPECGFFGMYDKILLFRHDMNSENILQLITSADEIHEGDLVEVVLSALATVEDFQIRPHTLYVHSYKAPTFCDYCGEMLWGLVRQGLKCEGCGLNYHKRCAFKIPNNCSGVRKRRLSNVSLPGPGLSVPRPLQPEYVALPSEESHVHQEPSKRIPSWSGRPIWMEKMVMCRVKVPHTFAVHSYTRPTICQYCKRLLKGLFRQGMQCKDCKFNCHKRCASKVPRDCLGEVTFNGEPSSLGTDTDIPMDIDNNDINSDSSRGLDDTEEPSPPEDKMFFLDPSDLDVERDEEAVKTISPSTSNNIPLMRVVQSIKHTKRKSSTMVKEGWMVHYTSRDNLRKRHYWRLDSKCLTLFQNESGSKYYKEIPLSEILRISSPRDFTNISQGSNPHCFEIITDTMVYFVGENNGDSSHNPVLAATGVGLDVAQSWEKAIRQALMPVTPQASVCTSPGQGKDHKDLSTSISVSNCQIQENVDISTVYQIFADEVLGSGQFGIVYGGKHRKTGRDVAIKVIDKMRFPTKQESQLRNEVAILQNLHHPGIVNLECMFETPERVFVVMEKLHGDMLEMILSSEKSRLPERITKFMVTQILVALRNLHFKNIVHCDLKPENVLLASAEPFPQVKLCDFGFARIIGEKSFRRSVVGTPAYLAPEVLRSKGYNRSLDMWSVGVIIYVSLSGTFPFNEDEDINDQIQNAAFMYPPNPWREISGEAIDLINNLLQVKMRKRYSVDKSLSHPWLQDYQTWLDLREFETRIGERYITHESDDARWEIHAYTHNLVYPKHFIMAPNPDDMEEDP

[5] = target: Ribosomal protein S6 kinase beta-2 (Homo sapiens) (UniProt Q9UBS0); assay: Residual activity of S6Kbeta at 10 uM by microplate scintillation counting
Ribosomal protein S6 kinase beta-2 (Homo sapiens), sequence (Q9UBS0 whole entry): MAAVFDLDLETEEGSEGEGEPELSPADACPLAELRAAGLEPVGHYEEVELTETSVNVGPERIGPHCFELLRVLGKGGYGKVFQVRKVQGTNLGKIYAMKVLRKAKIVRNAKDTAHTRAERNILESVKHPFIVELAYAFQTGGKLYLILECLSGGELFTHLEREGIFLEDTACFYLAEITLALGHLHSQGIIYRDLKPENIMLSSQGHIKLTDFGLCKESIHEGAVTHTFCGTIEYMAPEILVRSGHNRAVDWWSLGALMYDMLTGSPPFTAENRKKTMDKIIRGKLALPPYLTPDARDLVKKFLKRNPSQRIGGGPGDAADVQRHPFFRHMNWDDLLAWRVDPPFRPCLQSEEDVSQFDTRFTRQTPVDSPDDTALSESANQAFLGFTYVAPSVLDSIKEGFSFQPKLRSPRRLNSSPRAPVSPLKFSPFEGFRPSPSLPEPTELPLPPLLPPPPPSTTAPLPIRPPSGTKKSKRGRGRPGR

[6] = target: T3, Aurora kinase A (Homo sapiens) (UniProt O14965); assay: Residual activity of Aurora-A at 1 uM by microplate scintillation counting
T3 sequence (whole entry): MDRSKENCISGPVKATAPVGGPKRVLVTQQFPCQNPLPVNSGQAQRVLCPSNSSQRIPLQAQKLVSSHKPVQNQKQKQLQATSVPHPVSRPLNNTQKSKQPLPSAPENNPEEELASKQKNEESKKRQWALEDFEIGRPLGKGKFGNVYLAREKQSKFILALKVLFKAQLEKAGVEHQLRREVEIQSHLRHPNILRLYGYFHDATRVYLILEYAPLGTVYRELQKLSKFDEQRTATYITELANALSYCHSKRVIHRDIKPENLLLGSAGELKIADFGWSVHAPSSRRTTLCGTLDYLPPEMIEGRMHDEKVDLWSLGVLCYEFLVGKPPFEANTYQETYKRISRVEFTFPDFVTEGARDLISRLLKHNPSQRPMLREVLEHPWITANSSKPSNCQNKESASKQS

[7] = target: Protein kinase C delta type (Homo sapiens) (UniProt Q05655); assay: Residual activity of PKCdelta at 0.1 uM by microplate scintillation counting
Protein kinase C delta type (Homo sapiens), sequence (Q05655 whole entry, looked up): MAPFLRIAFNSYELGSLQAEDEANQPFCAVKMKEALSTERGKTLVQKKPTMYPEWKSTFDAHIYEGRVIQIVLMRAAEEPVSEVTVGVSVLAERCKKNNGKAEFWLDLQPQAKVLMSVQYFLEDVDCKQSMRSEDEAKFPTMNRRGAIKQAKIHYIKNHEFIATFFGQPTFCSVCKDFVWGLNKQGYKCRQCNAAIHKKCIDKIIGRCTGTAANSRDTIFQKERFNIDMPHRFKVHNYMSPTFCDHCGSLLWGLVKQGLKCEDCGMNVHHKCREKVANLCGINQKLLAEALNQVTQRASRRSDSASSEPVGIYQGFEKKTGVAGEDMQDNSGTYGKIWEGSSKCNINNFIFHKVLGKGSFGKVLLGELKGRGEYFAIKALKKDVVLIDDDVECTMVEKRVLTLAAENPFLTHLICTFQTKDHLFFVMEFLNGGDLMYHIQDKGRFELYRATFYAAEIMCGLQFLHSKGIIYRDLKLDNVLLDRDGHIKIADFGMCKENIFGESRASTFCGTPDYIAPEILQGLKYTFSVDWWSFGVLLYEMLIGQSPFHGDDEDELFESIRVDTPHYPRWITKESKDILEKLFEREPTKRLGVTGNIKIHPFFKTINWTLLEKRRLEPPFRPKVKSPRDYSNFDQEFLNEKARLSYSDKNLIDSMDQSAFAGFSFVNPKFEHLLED

[8] = target: Receptor-interacting serine/threonine-protein kinase 2 (Homo sapiens) (UniProt O43353); assay: Residual activity of RIPK2 at 10 uM by microplate scintillation counting
[9] = test system: RAF proto-oncogene serine/threonine-protein kinase (Homo sapiens), P04049 [Y340D,Y341D]; assay: Residual activity of RAF1 Y340D/Y341D mutant at 0.1 uM by microplate scintillation counting
[10] = target: Death-associated protein kinase 2 (Homo sapiens) (UniProt Q9UIK4); assay: Residual activity of DAPK2 at 1 uM by microplate scintillation counting
Death-associated protein kinase 2 (Homo sapiens), sequence (Q9UIK4 whole entry, looked up): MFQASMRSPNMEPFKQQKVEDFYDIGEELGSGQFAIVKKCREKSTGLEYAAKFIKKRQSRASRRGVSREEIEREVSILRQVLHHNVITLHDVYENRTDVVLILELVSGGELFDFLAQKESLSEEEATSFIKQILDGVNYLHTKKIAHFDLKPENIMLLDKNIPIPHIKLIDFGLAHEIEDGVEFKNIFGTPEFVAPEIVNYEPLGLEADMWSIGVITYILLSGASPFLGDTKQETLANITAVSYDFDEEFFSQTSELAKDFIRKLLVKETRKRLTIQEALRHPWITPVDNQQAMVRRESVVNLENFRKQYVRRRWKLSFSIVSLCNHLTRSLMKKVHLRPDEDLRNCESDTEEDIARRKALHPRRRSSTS

[11] = target: Tyrosine-protein kinase Fer (Homo sapiens) (UniProt P16591); assay: Residual activity of FER at 0.1 uM by microplate scintillation counting
Angiopoietin-1 receptor = Angiopoietin-1 receptor (Homo sapiens, UniProt Q02763); assay: Inhibition of TIE2 in human HCT116 cells by cellular phosphorylation assay; assay type: cell-based, HCT-116
Angiopoietin-1 receptor, sequence (Q02763 whole entry): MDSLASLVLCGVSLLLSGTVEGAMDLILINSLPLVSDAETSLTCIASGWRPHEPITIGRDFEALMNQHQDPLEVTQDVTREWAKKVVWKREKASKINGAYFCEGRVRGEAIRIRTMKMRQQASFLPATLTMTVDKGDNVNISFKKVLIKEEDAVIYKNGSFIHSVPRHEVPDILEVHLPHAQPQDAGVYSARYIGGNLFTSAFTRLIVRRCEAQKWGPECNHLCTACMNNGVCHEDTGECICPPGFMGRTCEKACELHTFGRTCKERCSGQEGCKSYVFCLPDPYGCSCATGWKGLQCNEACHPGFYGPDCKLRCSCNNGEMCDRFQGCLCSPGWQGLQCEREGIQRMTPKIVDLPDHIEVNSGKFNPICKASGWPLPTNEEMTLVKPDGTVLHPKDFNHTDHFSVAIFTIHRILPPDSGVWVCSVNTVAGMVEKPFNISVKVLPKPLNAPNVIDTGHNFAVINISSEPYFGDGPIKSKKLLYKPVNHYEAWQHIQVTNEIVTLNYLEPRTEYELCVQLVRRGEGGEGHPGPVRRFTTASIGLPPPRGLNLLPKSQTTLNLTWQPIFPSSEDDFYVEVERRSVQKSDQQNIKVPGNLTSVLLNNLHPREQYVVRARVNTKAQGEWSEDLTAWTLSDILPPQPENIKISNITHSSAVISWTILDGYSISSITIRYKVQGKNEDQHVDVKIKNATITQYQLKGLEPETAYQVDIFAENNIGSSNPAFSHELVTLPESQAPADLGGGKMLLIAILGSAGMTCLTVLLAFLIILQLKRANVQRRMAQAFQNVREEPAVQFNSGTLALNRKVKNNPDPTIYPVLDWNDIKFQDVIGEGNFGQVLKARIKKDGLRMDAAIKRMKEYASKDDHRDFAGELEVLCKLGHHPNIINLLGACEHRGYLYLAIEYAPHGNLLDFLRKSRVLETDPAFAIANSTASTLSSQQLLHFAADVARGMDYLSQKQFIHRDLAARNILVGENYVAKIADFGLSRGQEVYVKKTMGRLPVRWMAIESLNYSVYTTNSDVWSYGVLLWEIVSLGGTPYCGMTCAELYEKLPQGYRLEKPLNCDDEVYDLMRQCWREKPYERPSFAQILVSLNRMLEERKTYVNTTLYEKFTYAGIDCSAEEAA
Method in brief: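 TIE2 autophosphorylation in cells expressing the receptor. Compound was applied, cells were stimulated, then lysed with phosphoprotein levels preserved. Phosphorylation was quantified by sandwich ELISA with a receptor-specific capture antibody and anti-phosphotyrosine antibody, relative to the stimulated high control.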

[12] = target: MAP kinase-activated protein kinase 3 (Homo sapiens) (UniProt Q16644); assay: Residual activity of MAPKAPK3 at 10 uM by microplate scintillation counting
MAP kinase-activated protein kinase 3 (Homo sapiens), sequence (Q16644 whole entry, looked up): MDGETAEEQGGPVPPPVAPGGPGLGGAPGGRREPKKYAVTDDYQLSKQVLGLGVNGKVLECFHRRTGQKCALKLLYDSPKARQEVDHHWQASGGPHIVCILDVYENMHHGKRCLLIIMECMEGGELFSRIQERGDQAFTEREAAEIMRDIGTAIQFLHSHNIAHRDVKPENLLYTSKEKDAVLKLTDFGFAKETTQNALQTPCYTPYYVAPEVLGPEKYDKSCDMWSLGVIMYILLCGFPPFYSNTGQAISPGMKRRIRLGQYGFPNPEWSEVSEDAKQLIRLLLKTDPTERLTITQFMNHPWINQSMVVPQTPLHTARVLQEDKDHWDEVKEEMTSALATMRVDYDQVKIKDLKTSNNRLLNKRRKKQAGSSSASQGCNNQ

[13] = target: T1, Activin receptor type-1B (Homo sapiens); assay: Residual activity of ACVR1B at 10 uM by microplate scintillation counting

Serine/threonine-protein kinase PAK 4 (Homo sapiens), sequence (O96013 whole entry, looked up): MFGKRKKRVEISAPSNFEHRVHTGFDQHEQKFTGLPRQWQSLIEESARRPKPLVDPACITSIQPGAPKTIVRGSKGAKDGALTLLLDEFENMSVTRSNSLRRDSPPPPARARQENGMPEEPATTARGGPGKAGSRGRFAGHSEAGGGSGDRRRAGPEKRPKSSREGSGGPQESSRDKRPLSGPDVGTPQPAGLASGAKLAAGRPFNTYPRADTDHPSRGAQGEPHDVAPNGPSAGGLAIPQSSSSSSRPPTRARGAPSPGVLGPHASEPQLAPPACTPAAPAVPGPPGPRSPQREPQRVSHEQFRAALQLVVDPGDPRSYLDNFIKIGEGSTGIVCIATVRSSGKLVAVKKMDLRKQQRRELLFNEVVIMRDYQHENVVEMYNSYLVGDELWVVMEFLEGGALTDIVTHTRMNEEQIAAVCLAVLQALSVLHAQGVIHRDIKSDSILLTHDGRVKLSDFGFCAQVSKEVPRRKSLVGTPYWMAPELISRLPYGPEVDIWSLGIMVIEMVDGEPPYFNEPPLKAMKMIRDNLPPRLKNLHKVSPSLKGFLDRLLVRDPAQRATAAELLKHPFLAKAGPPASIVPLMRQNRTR

Compound	residual activity [1] [%]	residual activity [2] [%]	residual activity [3] [%]	residual activity [4] [%]	residual activity [5] [%]	residual activity [6] [%]	residual activity [7] [%]	residual activity [8] [%]	residual activity [9] [%]	residual activity [10] [%]	residual activity [11] [%]	EC50 (Angiopoietin-1 receptor) [nM]	residual activity [12] [%]	residual activity [13] [%]
COc1cc2c(Oc3ccc(-c4nc5ccccc5s4)cc3)ncnc2cc1OCCCN1CCN(C)CC1	105	85	81	52	75	22	93	2	114	79	104	540	41	93
COc1cc2c(Oc3ccc(-c4nc5ccccc5s4)cc3F)ncnc2cc1OCCCN1CCN(C)CC1	99	89	90	50	77	28	95	1	100	90	108	300	42	109
COc1cc2c(Oc3ccc(-c4nc5ccccc5s4)cc3)ncnc2cc1OCCCN1CCCC1	112	96	86	82	85	25	88	4	95	92	96	140	67	104
